{"source": "ChEMBL document CHEMBL1821604", "about": "“Anticancer activity and cDNA microarray studies of a (RS)-1,2,3,5-tetrahydro-4,1-benzoxazepine-3-yl]-6-chloro-9H-purine, and an acyclic (RS)-O,N-acetalic 6-chloro-7H-purine” (Eur J Med Chem, 2011)", "key": {"MCF7 [1]": {"system": "MCF7", "assay": "Cytotoxicity against human MCF7 cells after 6 days by SRB colorimetric assay", "type": "functional, cell-based", "settings": "MCF7, 144 h"}, "MCF7 [2]": {"system": "MCF7", "assay": "Down regulation of C20orf54 gene expression in human MCF7 cells at IC50 after 48 hrs by cDNA microarray technique relative to control", "type": "functional", "summary_of_the_method": "(§1)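 8 × 10⁶ cells exposed 48 h to compound at its IC50 concentration; total RNA isolated with trizol/chloroform and RNeasy columns including on-column DNase step; RNA quantified by OD 260/280; DMSO-treated cultures as control.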"}, "HT-29 [3]": {"system": "HT-29", "assay": "Upregulation of PDE4B gene expression in human HT-29 cells at IC50 after 48 hrs by cDNA microarray technique relative to control", "type": "functional"}, "HT-29 [4]": {"system": "HT-29", "assay": "Upregulation of C20orf40 gene expression in human HT-29 cells at IC50 after 48 hrs by cDNA microarray technique relative to control", "type": "functional"}, "MCF7 [5]": {"system": "MCF7", "assay": "Down regulation of EFHC2 gene expression in human MCF7 cells at IC50 after 48 hrs by cDNA microarray technique relative to control", "type": "functional", "summary_of_the_method": "(§2)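 Cells (8 × 10⁶) were cultured in DMEM with 10% heat-inactivated FBS at 37 °C under 5% CO₂. They were exposed for 48 h to compound at its IC₅₀, with DMSO-treated parallel cultures as controls (final DMSO ≤0.1% v/v). Total RNA was isolated by trizol/chloroform phase separation, RNeasy column cleanup and on-column DNase, then quantified by OD260/OD280. Expression was profiled by cDNA microarray relative to control.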"}, "MCF7 [6]": {"system": "MCF7", "assay": "Down regulation of BDKRB1 gene expression in human MCF7 cells at IC50 after 48 hrs by cDNA microarray technique relative to control", "type": "functional", "summary_of_the_method": "as §1"}, "MCF7 [7]": {"system": "MCF7", "assay": "Down regulation of CHST9 gene expression in human MCF7 cells at IC50 after 48 hrs by cDNA microarray technique relative to control", "type": "functional", "summary_of_the_method": "as §1"}, "HT-29 [8]": {"system": "HT-29", "assay": "Down regulation of CD1B gene expression in human HT-29 cells at IC50 after 48 hrs by cDNA microarray technique relative to control", "type": "functional", "summary_of_the_method": "as §1"}, "HT-29 [9]": {"system": "HT-29", "assay": "Down regulation of LOC144448 gene expression in human HT-29 cells at IC50 after 48 hrs by cDNA microarray technique relative to control", "type": "functional"}, "HT-29 [10]": {"system": "HT-29", "assay": "Down regulation of TMEM27 gene expression in human HT-29 cells at IC50 after 48 hrs by cDNA microarray technique relative to control", "type": "functional"}, "MCF7 [11]": {"system": "MCF7", "assay": "Upregulation of WBSCR27 gene expression in human MCF7 cells at IC50 after 48 hrs by cDNA microarray technique relative to control", "type": "functional"}, "MCF7 [12]": {"system": "MCF7", "assay": "Upregulation of HOXB2 gene expression in human MCF7 cells at IC50 after 48 hrs by cDNA microarray technique relative to control", "type": "functional"}, "MCF7 [13]": {"system": "MCF7", "assay": "Upregulation of PPIL4 gene expression in human MCF7 cells at IC50 after 48 hrs by cDNA microarray technique relative to control", "type": "functional"}, "MCF7 [14]": {"system": "MCF7", "assay": "Upregulation of CRTAM gene expression in human MCF7 cells at IC50 after 48 hrs by cDNA microarray technique relative to control", "type": "functional"}, "MCF7 [15]": {"system": "MCF7", "assay": "Down regulation of ADAMTS3 gene expression in human MCF7 cells at IC50 after 48 hrs by cDNA microarray technique relative to control", "type": "functional", "summary_of_the_method": "as §1"}, "HT-29 [16]": {"system": "HT-29", "assay": "Down regulation of SLC39A7 gene expression in human HT-29 cells at IC50 after 48 hrs by cDNA microarray technique relative to control", "type": "functional"}, "HT-29 [17]": {"system": "HT-29", "assay": "Down regulation of FLJ23436 gene expression in human HT-29 cells at IC50 after 48 hrs by cDNA microarray technique relative to control", "type": "functional", "summary_of_the_method": "as §2"}, "HT-29 [18]": {"system": "HT-29", "assay": "Down regulation of ZNF482 gene expression in human HT-29 cells at IC50 after 48 hrs by cDNA microarray technique relative to control", "type": "functional"}, "HT-29 [19]": {"system": "HT-29", "assay": "Down regulation of HUS1B gene expression in human HT-29 cells at IC50 after 48 hrs by cDNA microarray technique relative to control", "type": "functional", "summary_of_the_method": "as §2"}, "HT-29 [20]": {"system": "HT-29", "assay": "Down regulation of HNRPA2B1 gene expression in human HT-29 cells at IC50 after 48 hrs by cDNA microarray technique relative to control", "type": "functional", "summary_of_the_method": "as §2"}, "HT-29 [21]": {"system": "HT-29", "assay": "Down regulation of ZFYVE9 gene expression in human HT-29 cells at IC50 after 48 hrs by cDNA microarray technique relative to control", "type": "functional"}, "HT-29 [22]": {"system": "HT-29", "assay": "Down regulation of PRPS1 gene expression in human HT-29 cells at IC50 after 48 hrs by cDNA microarray technique relative to control", "type": "functional"}, "HT-29 [23]": {"system": "HT-29", "assay": "Down regulation of EML2 gene expression in human HT-29 cells at IC50 after 48 hrs by cDNA microarray technique relative to control", "type": "functional", "summary_of_the_method": "as §2"}, "HT-29 [24]": {"system": "HT-29", "assay": "Down regulation of OR4K15 gene expression in human HT-29 cells at IC50 after 48 hrs by cDNA microarray technique relative to control", "type": "functional"}, "MCF7 [25]": {"system": "MCF7", "assay": "Upregulation of AY232284 gene expression in human MCF7 cells at IC50 after 48 hrs by cDNA microarray technique relative to control", "type": "functional"}, "MCF7 [26]": {"system": "MCF7", "assay": "Upregulation of CD1B gene expression in human MCF7 cells at IC50 after 48 hrs by cDNA microarray technique relative to control", "type": "functional"}, "MCF7 [27]": {"system": "MCF7", "assay": "Upregulation of ATP12A gene expression in human MCF7 cells at IC50 after 48 hrs by cDNA microarray technique relative to control", "type": "functional"}, "MCF7 [28]": {"system": "MCF7", "assay": "Down regulation of TSGA10 gene expression in human MCF7 cells at IC50 after 48 hrs by cDNA microarray technique relative to control", "type": "functional"}, "MCF7 [29]": {"system": "MCF7", "assay": "Down regulation of CNIH3 gene expression in human MCF7 cells at IC50 after 48 hrs by cDNA microarray technique relative to control", "type": "functional", "summary_of_the_method": "as §1"}, "HT-29 [30]": {"system": "HT-29", "assay": "Upregulation of TUBB4 gene expression in human HT-29 cells at IC50 after 48 hrs by cDNA microarray technique relative to control", "type": "functional"}, "HT-29 [31]": {"system": "HT-29", "assay": "Upregulation of C1orf24 gene expression in human HT-29 cells at IC50 after 48 hrs by cDNA microarray technique relative to control", "type": "functional"}, "HT-29 [32]": {"system": "HT-29", "assay": "Upregulation of UNC5B gene expression in human HT-29 cells at IC50 after 48 hrs by cDNA microarray technique relative to control", "type": "functional"}, "HT-29 [33]": {"system": "HT-29", "assay": "Down regulation of PP1201 gene expression in human HT-29 cells at IC50 after 48 hrs by cDNA microarray technique relative to control", "type": "functional"}}, "data": [{"compound": "COC(CN(c1ccccc1CO)S(=O)(=O)c1ccccc1[N+](=O)[O-])n1cnc2ncnc(Cl)c21", "note": "(racemic)", "values": [{"measurement": "IC50", "setting": "MCF7 [1]", "value": 3.25, "unit": "µM"}, {"measurement": "fold change (FC)", "setting": "MCF7 [2]", "value": -2.14}, {"measurement": "fold change (FC)", "setting": "HT-29 [3]", "value": 3.84}, {"measurement": "fold change (FC)", "setting": "HT-29 [4]", "value": 2.56}, {"measurement": "fold change (FC)", "setting": "MCF7 [5]", "value": -2.27}, {"measurement": "fold change (FC)", "setting": "MCF7 [6]", "value": -2.48}, {"measurement": "fold change (FC)", "setting": "MCF7 [7]", "value": -2.53}, {"measurement": "fold change (FC)", "setting": "HT-29 [8]", "value": -2.32}, {"measurement": "fold change (FC)", "setting": "HT-29 [9]", "value": -2.45}, {"measurement": "fold change (FC)", "setting": "HT-29 [10]", "value": -2.99}, {"measurement": "fold change (FC)", "setting": "MCF7 [11]", "value": 3.59}, {"measurement": "fold change (FC)", "setting": "MCF7 [12]", "value": 2.74}, {"measurement": "fold change (FC)", "setting": "MCF7 [13]", "value": 2.4}, {"measurement": "fold change (FC)", "setting": "MCF7 [14]", "value": 2.09}, {"measurement": "fold change (FC)", "setting": "MCF7 [15]", "value": -2.06}]}, {"compound": "O=C(OCC1c2ccccc2-c2ccccc21)N1CC(n2cnc3c(Cl)ncnc32)OCc2ccccc21", "note": "(racemic)", "values": [{"measurement": "fold change (FC)", "setting": "HT-29 [16]", "value": -2.19}, {"measurement": "fold change (FC)", "setting": "HT-29 [17]", "value": -2.2}, {"measurement": "fold change (FC)", "setting": "HT-29 [18]", "value": -2.28}, {"measurement": "fold change (FC)", "setting": "HT-29 [19]", "value": -2.3}, {"measurement": "fold change (FC)", "setting": "HT-29 [20]", "value": -2.33}, {"measurement": "fold change (FC)", "setting": "HT-29 [21]", "value": -2.52}, {"measurement": "fold change (FC)", "setting": "HT-29 [22]", "value": -2.68}, {"measurement": "fold change (FC)", "setting": "HT-29 [23]", "value": -2.82}, {"measurement": "fold change (FC)", "setting": "HT-29 [24]", "value": -3.6}, {"measurement": "fold change (FC)", "setting": "MCF7 [25]", "value": 3.98}, {"measurement": "fold change (FC)", "setting": "MCF7 [26]", "value": 2.31}, {"measurement": "fold change (FC)", "setting": "MCF7 [27]", "value": 2.05}, {"measurement": "fold change (FC)", "setting": "MCF7 [28]", "value": -3.3}, {"measurement": "fold change (FC)", "setting": "MCF7 [29]", "value": -3.32}, {"measurement": "fold change (FC)", "setting": "HT-29 [30]", "value": 3.23}, {"measurement": "fold change (FC)", "setting": "HT-29 [31]", "value": 2.44}, {"measurement": "fold change (FC)", "setting": "HT-29 [32]", "value": 2.42}, {"measurement": "fold change (FC)", "setting": "HT-29 [33]", "value": -2.04}]}]}
